Apaf-1 inh: blocks human Apaf-1 apoptosome activity. O14727. reconstituted apoptosome caspase-3 activity, DEVD-Rh110 fluorescence. inhibition, % at 20 µM. hit rate 0.71% among 330,000. AID 489030; active means inhibition of at least 40% at 20 µM;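 further: plate controls were DMSO wells for no effect and DEVD-CHO caspase inhibitor wells for full effect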
Target sequence (O14727 whole entry, looked up): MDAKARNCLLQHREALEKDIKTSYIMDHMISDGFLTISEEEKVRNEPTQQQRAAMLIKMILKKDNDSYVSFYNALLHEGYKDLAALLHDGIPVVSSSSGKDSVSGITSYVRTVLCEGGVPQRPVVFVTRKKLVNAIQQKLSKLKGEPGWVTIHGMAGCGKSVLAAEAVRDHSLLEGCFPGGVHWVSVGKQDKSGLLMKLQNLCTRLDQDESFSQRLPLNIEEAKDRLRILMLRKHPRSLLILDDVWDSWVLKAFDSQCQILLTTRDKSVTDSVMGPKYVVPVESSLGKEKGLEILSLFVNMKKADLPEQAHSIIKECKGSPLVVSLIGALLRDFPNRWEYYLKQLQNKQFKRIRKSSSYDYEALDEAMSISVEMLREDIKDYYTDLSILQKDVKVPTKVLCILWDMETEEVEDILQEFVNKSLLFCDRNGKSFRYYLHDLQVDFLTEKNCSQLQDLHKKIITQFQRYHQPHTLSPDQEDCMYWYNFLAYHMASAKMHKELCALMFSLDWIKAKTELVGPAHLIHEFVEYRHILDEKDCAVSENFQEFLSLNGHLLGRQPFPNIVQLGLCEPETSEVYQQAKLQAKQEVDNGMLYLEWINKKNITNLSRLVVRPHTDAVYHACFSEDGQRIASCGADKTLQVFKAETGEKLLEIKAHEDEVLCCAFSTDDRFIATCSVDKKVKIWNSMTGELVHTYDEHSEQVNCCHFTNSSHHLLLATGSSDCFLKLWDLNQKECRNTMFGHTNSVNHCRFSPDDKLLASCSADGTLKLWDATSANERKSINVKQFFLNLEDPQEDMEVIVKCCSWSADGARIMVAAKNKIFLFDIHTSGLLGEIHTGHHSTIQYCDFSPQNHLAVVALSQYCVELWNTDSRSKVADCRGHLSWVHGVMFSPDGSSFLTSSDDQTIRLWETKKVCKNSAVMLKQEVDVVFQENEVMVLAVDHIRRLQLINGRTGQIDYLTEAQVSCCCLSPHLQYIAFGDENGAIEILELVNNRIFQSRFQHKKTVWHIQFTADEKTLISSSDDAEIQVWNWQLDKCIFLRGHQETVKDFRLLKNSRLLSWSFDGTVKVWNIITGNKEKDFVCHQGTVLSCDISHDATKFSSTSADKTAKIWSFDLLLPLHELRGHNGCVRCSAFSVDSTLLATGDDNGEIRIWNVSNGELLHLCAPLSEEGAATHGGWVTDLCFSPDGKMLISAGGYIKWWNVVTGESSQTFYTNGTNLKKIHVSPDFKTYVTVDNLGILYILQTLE
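Medium: Hepes buffer, pH 7.5 / System: biochemical Apaf-1 apoptosome reconstitution / Measured by: Rh110 fluorescence, excitation 480 nm, emission 540 nm / Times: compound with Apaf-1, dATP, procaspase-3 30 min, then 50 min reaction, room temperature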
FID counter: fluorescent intercalator displacement, NS3 helicase counter-screen; DNA fluorescent intercalator displacement, fluorescence; inhibition, % at 7.9 µM; hit rate 0.17% among 290,000; in the data active means inhibition above about 37%;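 further: 0% = vehicle and 100% = reference compound; higher means more ethidium bromide displaced from hairpin DNA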
UBC13 polyUb: inhibitors of human UBC13 polyubiquitin chain formation | P61088 | inhibition, % at 20 µM | AID 485273 | hit rate 0.47% among 330,000 | TR-FRET; in the data active means inhibition above about 45%, passing the limit was not always enough
ANO1 block: blocks the mouse calcium-activated chloride channel TMEM16A; AID 588511; Q8BHY3; normalized B-score (activity score, 25-100; higher = stronger inhibition) at 10 µM; hit rate 1.2% among 310,000; HEK293 TMEM16A/YFP iodide influx fluorescence, ionomycin;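 active means ratio plate-corrected score three or more library SD toward inhibition, starting fluorescence score within five deviations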;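 further: score derived from kinetic fluorescence span divided by baseline fluorescence per well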
TMEM16A act: activators or potentiators of mouse TMEM16A chloride channel; Q8BHY3; HEK293 TMEM16A/YFP-H148Q/I152L, iodide quench fluorescence; stronger effect = lower value; B-score at 10 µM; hit rate 0.3% among 340,000;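 active means fluorescence-ratio B-score plate-corrected deviation score at least 3 library SD below zero, with starting fluorescence score within 5 deviations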;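 further: channel opened by trigger with iodide after compound preincubation; score built on the fluorescence ratio of max minus min over baseline; more negative score means more quench and so TMEM16A activation or potentiation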
* marks the source's active call; other numbers are inactive results; i = inactive; ? = inconclusive; · = not tested or not shown. Sampled rows, rich in hits. Any-hit rate of the full collection: about 2.4%.

SMILES | Apaf-1 inh | FID counter | UBC13 polyUb | ANO1 block | TMEM16A act
CCC(=O)OCCNc1cc(Sc2nc3ccccc3s2)c2nonc2c1[N+](=O)[O-] | 46* | -3 | -34 | i | i
O=S(=O)(c1ccc(NC(=S)Nc2ccccc2)cc1)N1CCOCC1 | 5 | 2 | -1 | i | i
CN(C)CCCN(C(=O)c1ccc(S(=O)(=O)N(C)C)cc1)c1nc2cc3c(cc2s1)OCO3 | -15 | 11 | 33 | i | i
C=CCn1c(NS(=O)(=O)c2ccccc2)c(S(=O)(=O)c2ccc(C)cc2)c2nc3ccccc3nc21 | · | -23 | · | i | i
O=C(c1cccc2ccccc12)C1CCCN(C(=O)c2ccc(N3CCOCC3)cc2)C1 (configuration not stated) | 18 | -33 | 2 | i | i
CSc1ccc2c(c1)N(CCC1CCCCN1C)c1ccccc1S2 (configuration not stated) | 55* | 21 | 72* | 25* | i
Cc1ccc(NC(=O)c2cc(S(=O)(=O)NCCC3=CCCCC3)ccc2F)cc1F | 6 | -2 | -1 | i | i
CCCn1c(SCC(=O)N2CCc3ccccc32)n[nH]c1=O | -1 | · | 3 | · | i
CN(C)Cc1nnnn1-c1ccccc1 | -28 | 2 | -4 | i | i
Cc1csc2nc(CSc3nc4ccccc4o3)c(Br)n12 | 15 | -1 | 9 | 25* | i
Cc1cc(NC(=O)CSc2nnc(-c3ccncc3)n2C)n(-c2ccccc2)n1 | -8 | -1 | 2 | i | -4.9*
O=C(N/N=C/c1sc(N2CCOCC2)nc1-c1ccccc1)c1ccccc1O | 10 | -18 | -8 | 100* | i
CC(C)NS(=O)(=O)c1ccc(NC(=O)C(C)OC(=O)C2CCC2)cc1 (configuration not stated) | 5 | · | 3 | · | i
C=CCN(Cc1ccc(Cl)s1)C(=O)c1cc(S(=O)(=O)N2CCOCC2)ccc1F | 11 | · | 11 | · | i
Cc1ccc(S(=O)(=O)N2CC(O)C[C@H]2C(=O)OCC(=O)N2CCN(c3ccc(F)cc3)CC2)cc1C (some centres not stated) | · | · | · | · | i
CCOC(=O)c1c(NC(=S)NCc2ccccc2)sc2c1CCN(C(=O)OCC)C2 | 9 | -25 | 9 | i | i
COc1cccc(CN2CCc3ccc(NC(=O)CCc4ccc(C)cc4)cc3C2)c1O | 9 | 7 | 2 | 25* | i
COC(=O)C1=C(C(=O)OC)[C@]2([C@H]3CC=CCN[C@@H](Cc4ccccc4)C(=O)N3Cc3ccccc3)C=C[C@H]1O2 | · | · | · | · | -10*
O=C1c2ccccc2C(=O)c2c(NCCCN(CCO)CCO)cccc21 | 3 | 89* | -416 | · | i
N#C/C(=C(/O)c1ccc2c(c1)OCO2)c1nc2cc(C(F)(F)F)ccc2s1 | -3 | -10 | -6 | 100* | i
COc1ccc(NS(=O)(=O)c2ccc(-n3nnc4ccccc43)c([N+](=O)[O-])c2)cc1 | 8 | 2 | -13 | 25* | i
Cc1ccc(Cl)cc1N1CCN(S(=O)(=O)N2CCCCC2)CC1 | · | -18 | · | i | -9.7*
COC(=O)c1ccc(COC(=O)CNC(=O)c2ccc(OC)cc2)cc1 | -2 | · | 3 | · | i
Cc1ccc(NC(=O)c2ccccc2NS(=O)(=O)c2ccc(Cl)s2)cc1S(=O)(=O)N1CCOCC1 | 1 | -29 | ? | 25* | i
COc1cccc(N2CCN(c3ncnc4c3[nH]c3ccccc34)CC2C)c1 (configuration not stated) | 13 | -10 | 14 | 100* | ·
SMILES | Apaf-1 inh | FID counter | UBC13 polyUb | ANO1 block | TMEM16A act
COc1ccc(CC(=O)OCC(=O)N2N=C(c3ccccc3)CC2c2ccc(OC)cc2)cc1 (configuration not stated) | 15 | -28 | 3 | i | i
CN(C)CCNc1cc(-c2ccncc2)nc2ccccc12 | -7 | 77* | 13 | i | i
O=C1c2ccccc2C(Nc2ccc(F)c(Cl)c2)N1Cc1ccco1 (configuration not stated) | 12 | -17 | -3 | i | -22*
CCN(CC)CCNC(=S)Nc1ccc2nc(N3CCCC3)cc(C)c2c1 | 12 | 49* | -12 | i | i
CC(=O)Nc1ccc(/C=C/c2ccc3c([N+](=O)[O-])cccc3n2)cc1 | -24 | 7 | -16 | i | i
O=S(CC(O)COCc1ccc(Cl)cc1)c1ccccn1 (configuration not stated) | -5 | -5 | 7 | i | -8.1*
CC(=O)c1c(C)[nH]c(C(=O)Nc2c(C)n(C)n(-c3ccccc3)c2=O)c1C | 3 | -3 | 6 | 100* | i
COc1cccc(-c2nn(C)c3sc(C(=O)N4CCN(c5ccccn5)CC4)cc23)c1 | 23 | -29 | 12 | 25* | i
COCc1nnc(NC(C)=O)s1 | -4 | 1 | 2 | i | i
CCOc1ccccc1NC(=O)CCS(=O)(=O)c1ccc2c(c1)CCN2C(C)=O | -15 | -11 | 5 | i | i
COc1ccccc1C1CC(c2cccc(NS(C)(=O)=O)c2)=NN1S(=O)(=O)c1ccccc1 (configuration not stated) | 9 | -30 | 0 | i | -5*
Cc1cc(N/C=C(\C#N)S(=O)(=O)c2ccccc2Cl)nc(C)n1 | -15 | -4 | -1 | i | i
CC(Oc1ccc(Cl)cc1Cl)C(=O)Nc1ccc(S(=O)(=O)Nc2cnc3ccccc3n2)cc1 (configuration not stated) | 9 | -36 | -11 | 100* | ·
O=S(=O)(NC1c2cccc3cccc(c23)C1N1CCNCC1)c1ccc(Cl)cc1 (configuration not stated) | 4 | 43* | 2 | i | i
COc1ccc(CNC(=O)c2cccc(-c3ccc(C)c4ccccc34)n2)cc1 | 21 | -26 | 9 | i | i
COC(=O)C(C(=O)OC)C(C)C(C(=O)OC)C(=O)OC | -1 | -2 | -4 | i | -18*
COc1cccc(C(=O)c2c[nH]c(C(=O)NCCCN3CCOCC3)c2)c1 | 1 | 4 | 5 | i | i
COCCNC(=O)C(c1ccc(F)cc1)N(C(=O)CCC(=O)Nc1nccs1)c1ccc(C)cc1 (configuration not stated) | 11 | -30 | 9 | i | i
CC(=O)c1ccc(NC(=O)c2ccc3nc(-c4ccco4)c(-c4ccco4)nc3c2)cc1 | 52* | -21 | 28 | i | i
COc1ccc(N2C(=O)CSC2c2ccc(F)c(F)c2)cc1 (configuration not stated) | 16 | -14 | 1 | i | -8.5*
COc1ccc(-n2nc3ccc(NS(C)(=O)=O)cc3n2)cc1Cl | 8 | -2 | 5 | i | i
CN(C)CCCNc1nc(-c2ccc(Cl)cc2)nc2ccccc12 | 9 | 54* | 17 | i | i
CC(/C=C1\SC(=S)N(CCCC(=O)Nc2ccc(C(=O)O)c(O)c2)C1=O)=C\c1ccccc1 | · | 39* | · | i | ·
CC(C)CCCCCCNC(=S)Nc1ccc(S(=O)(=O)N2CCOCC2)cc1 | 5 | -6 | 9 | 100* | i

Screening results: PubChem, several laboratories
